29 molecules from ChEMBL document CHEMBL1949556, “Design and synthesis of boronic acid inhibitors of endothelial lipase” (Bioorg Med Chem Lett, 2012) can be followed below.

pIC50: −log10 of the molar value.

For experiment [1], the species on record is Homo sapiens. As to the kind of experiment: Selectivity ratio of IC50 for human lipoprotein lipase to IC50 for human endothelial lipase by vesicle assay. The method, boiled down: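 Ratio of lipoprotein lipase IC50 to endothelial lipase IC50, both from vesicle assays; unitless.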
The target in experiment [2] is T1, Lipoprotein lipase (Homo sapiens, UniProt P06858).
T1 sequence (P06858 whole entry): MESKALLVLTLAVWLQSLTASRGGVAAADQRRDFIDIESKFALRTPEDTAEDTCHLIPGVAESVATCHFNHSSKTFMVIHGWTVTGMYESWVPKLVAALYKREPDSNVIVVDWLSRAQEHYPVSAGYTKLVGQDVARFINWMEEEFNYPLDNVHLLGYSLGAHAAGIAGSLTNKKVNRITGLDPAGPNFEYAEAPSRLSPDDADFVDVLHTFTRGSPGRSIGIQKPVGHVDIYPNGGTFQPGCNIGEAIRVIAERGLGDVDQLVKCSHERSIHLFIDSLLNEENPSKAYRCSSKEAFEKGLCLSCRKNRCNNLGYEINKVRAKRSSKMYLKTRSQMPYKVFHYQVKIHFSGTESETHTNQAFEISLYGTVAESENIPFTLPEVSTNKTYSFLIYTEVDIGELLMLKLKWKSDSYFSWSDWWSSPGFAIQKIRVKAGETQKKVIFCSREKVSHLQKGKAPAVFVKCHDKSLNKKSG
In words: Inhibition of human lipoprotein lipase expressed using recombinant adenovirus using glycerol-tri[9,10(n)-3H]oleate after 1 hr by vesicle assay. In short, it runs like this: (§1)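 Vesicle (interfacial catalysis) substrate system; IC50 taken as mean of two independent experiments, each run in duplicate.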

The target in experiment [3] is T2, Endothelial lipase (Homo sapiens, UniProt Q9Y5X9).
T2 sequence (Q9Y5X9 whole entry): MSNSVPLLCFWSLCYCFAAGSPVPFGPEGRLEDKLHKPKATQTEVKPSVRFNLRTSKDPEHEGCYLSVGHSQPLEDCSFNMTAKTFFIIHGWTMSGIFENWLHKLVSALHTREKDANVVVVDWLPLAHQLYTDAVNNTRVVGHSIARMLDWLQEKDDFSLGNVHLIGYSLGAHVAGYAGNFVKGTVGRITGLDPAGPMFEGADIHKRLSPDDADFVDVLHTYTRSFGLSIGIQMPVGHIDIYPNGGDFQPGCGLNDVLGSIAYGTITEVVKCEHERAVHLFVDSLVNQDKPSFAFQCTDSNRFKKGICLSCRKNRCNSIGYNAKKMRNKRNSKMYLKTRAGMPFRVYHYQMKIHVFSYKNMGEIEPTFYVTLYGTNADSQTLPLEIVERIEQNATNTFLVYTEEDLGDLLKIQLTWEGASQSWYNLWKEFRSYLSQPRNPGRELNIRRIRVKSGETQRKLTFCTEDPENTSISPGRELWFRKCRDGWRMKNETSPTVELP
As to the kind of experiment: Inhibition of human endothelial lipase expressed using recombinant adenovirus using glycerol-tri[9,10(n)-3H]oleate after 1 hr by vesicle assay. The method, boiled down:
as §1

The target of experiment [4] is T2, Endothelial lipase. In words: Inhibition of human endothelial lipase overexpressed in HUVEC cells using bis-BD-PC and mono-BD-TG as substrate incubated for 10 mins prior to substrate addition by micelle assay. The experiment is classed as cell-based. The method, boiled down: (§2)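 Detergent micelle system, which removes interfacial catalysis and gives direct access to the active site; IC50 taken as mean of two independent experiments, each run in duplicate.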

In experiment [5] the target is T1, Lipoprotein lipase. As to the kind of experiment: Inhibition of human lipoprotein lipase expressed in HEK293 cells using bis-BD-PC and mono-BD-TG as substrate incubated for 10 mins prior to substrate addition by micelle assay. The method, boiled down: as §2
The species entered for experiment [6] is Homo sapiens. As to the kind of experiment: Selectivity ratio of IC50 for human lipoprotein lipase by micelle assay to IC50 for human endothelial lipase by micelle assay. In short, it runs like this:
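Ratio of lipoprotein lipase IC50 to endothelial lipase IC50, both from micelle assays; unitless.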

Experiment [7] concerns the target T3, Lipoprotein lipase (Homo sapiens) (UniProt P06858).
T3 sequence (whole entry): T1 sequence (P06858 whole entry)
As to the kind of experiment: Inhibition of human lipoprotein lipase expressed using recombinant adenovirus using glycerol-tri[9,10(n)-3H]oleate at 50 uM after 1 hr by vesicle assay. The method, boiled down:
(§3)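 Vesicle-based substrate system with the test agent at a single 50 μM concentration; percent inhibition of lipase activity reported.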

The target of experiment [8] is T4, Endothelial lipase (Homo sapiens) (UniProt Q9Y5X9).
T4 sequence (whole entry): T2 sequence (Q9Y5X9 whole entry)
In words: Inhibition of human endothelial lipase expressed using recombinant adenovirus using glycerol-tri[9,10(n)-3H]oleate at 50 uM after 1 hr by vesicle assay. The method, boiled down:
as §3

The term pIC50 denotes the IC50 on a negative log10 scale, so that one unit is a factor of ten. As to `CC1(C)OB(c2ccc(-c3ccsc3)cc2)OC1(C)C`, the values for the Ratio IC50 in the experiment listed under Homo sapiens [1] and in the experiment listed under Homo sapiens [6] were 10 and 12, respectively. For the same molecule, the pIC50 at Lipoprotein lipase [2] was 4.89; at Endothelial lipase [3], 5.89; against Endothelial lipase [4], 5.51; at Lipoprotein lipase [5], 4.44.

Regarding `CC1(C)OB(c2ccc(-c3ccoc3)cc2)OC1(C)C`, the Ratio IC50 stood at 5.4 in the experiment listed under Homo sapiens [1] and 11 in the experiment listed under Homo sapiens [6]. For the same molecule, the pIC50 was 4.82 on Lipoprotein lipase [2], 5.55 on Endothelial lipase [3], 5.54 against Endothelial lipase [4] and 4.48 at Lipoprotein lipase [5].

`CCCCCCCCCc1ccc(B2OC(C)(C)C(C)(C)O2)cc1`: the Ratio IC50 stood at 20 in the experiment filed under Homo sapiens [1] and 15 in the experiment filed under Homo sapiens [6]. For the same molecule, the pIC50 at Lipoprotein lipase [2] was 4.30; on Endothelial lipase [3] it was 5.60; against Endothelial lipase [4] it was 6.00; at Lipoprotein lipase [5], 4.82.

On to `CC1(C)OB(c2ccc(-c3ccc(F)cc3)cc2)OC1(C)C`, for which the values for the Ratio IC50 in the experiment listed under Homo sapiens [1] and in the experiment filed under Homo sapiens [6] were 34 and 30, respectively. The pIC50 on Lipoprotein lipase [2] is 4.26; at Endothelial lipase [3] it was 5.80; against Endothelial lipase [4], 5.96; against Lipoprotein lipase [5], 4.48.

Turning to `CCCCCCCCCCCc1ccc(B2OC(C)(C)C(C)(C)O2)cc1`, the pIC50 was < 4.30 on Lipoprotein lipase [2], 5.35 on Endothelial lipase [3], 5.85 against Endothelial lipase [4] and 4.82 at Lipoprotein lipase [5]. The Ratio IC50 in the experiment listed under Homo sapiens [6] turned out to be 11.

Regarding `CC1(C)OB(c2ccc(-c3ccco3)cc2)OC1(C)C`, the Ratio IC50 is 5 in the experiment filed under Homo sapiens [1] and 27 in the experiment filed under Homo sapiens [6]. Further, the pIC50 is 5.02 on Lipoprotein lipase [2], 5.72 on Endothelial lipase [3], 5.89 on Endothelial lipase [4] and 4.46 at Lipoprotein lipase [5].

Take `CC1(C)OB(c2ccc(-c3ccc4ccccc4c3)cc2)OC1(C)C`: the values for the Ratio IC50 in the experiment filed under Homo sapiens [1] and in the experiment filed under Homo sapiens [6] were 11 and 8.8, respectively. For the same molecule, the pIC50 at Lipoprotein lipase [2] was 4.66; at Endothelial lipase [3], 5.70; against Endothelial lipase [4], 5.77; on Lipoprotein lipase [5], 4.82.

In the case of `CCCCCc1cccc(B(O)O)c1`, the values for the Ratio IC50 in the experiment filed under Homo sapiens [1] and in the experiment listed under Homo sapiens [6] were 4 and 3.8, respectively. For the same molecule, the pIC50 at Lipoprotein lipase [2] is 4.30; at Endothelial lipase [3] it was 4.89; against Endothelial lipase [4], 4.66; against Lipoprotein lipase [5], 4.07.

On to `CCCCCCCCCCCc1ccc(B(O)O)cc1`, for which the Ratio IC50 was determined as 25 in the experiment filed under Homo sapiens [1] and 7.5 in the experiment listed under Homo sapiens [6]. For the same molecule, the pIC50 on Lipoprotein lipase [2] is 4.30; at Endothelial lipase [3], 5.70; at Endothelial lipase [4], 6.70; against Lipoprotein lipase [5], 5.82.

Broadly, the inhibition is the change of the read-out against control, counted positive when it falls. For `CCCCCCCCCCCCCCCC(=O)CCl`, the inhibition in experiment [7] was -10%; in experiment [8], 10%.

Regarding `CCCc1ccc(B2OC(C)(C)C(C)(C)O2)cc1`, the Ratio IC50 in the experiment listed under Homo sapiens [1] is 5; in the experiment filed under Homo sapiens [6] it was 4.1. Also, the pIC50 is 4.60 on Lipoprotein lipase [2], 5.30 at Endothelial lipase [3], 5.22 on Endothelial lipase [4] and 4.60 on Lipoprotein lipase [5].

Turning to `CCCCCc1ccc(B(O)O)cc1`, the Ratio IC50 was 15 in the experiment filed under Homo sapiens [1] and 8 in the experiment listed under Homo sapiens [6]. Further, the pIC50 on Lipoprotein lipase [2] was 4.82; at Endothelial lipase [3], 6.00; at Endothelial lipase [4] it was 6.33; against Lipoprotein lipase [5] it was 5.42.

As to `Cc1ccc(B(O)O)cc1` [TOLYL BORONIC ACID], the figures for the Ratio IC50 in the experiment filed under Homo sapiens [1] and in the experiment filed under Homo sapiens [6] were 0.5 and 1.1, respectively. Further, the results for the pIC50 at Lipoprotein lipase [2], on Endothelial lipase [4] and on Lipoprotein lipase [5] were 5.05, 4.66 and 4.60, respectively.

Turning to `CCCCCCCCCCCCCCCC=O`, the values for the inhibition in experiment [7] and in experiment [8] were -1% and 7%, respectively.

Regarding `CCCCCCCCCCCCCCCB(O)O`, the inhibition is 63% in experiment [7] and 90% in experiment [8].

Consider `CCCCCCCc1ccc(B(O)O)cc1`, for which the Ratio IC50 worked out at 18 in the experiment listed under Homo sapiens [1] and 28 in the experiment listed under Homo sapiens [6]. The pIC50 at Lipoprotein lipase [2] was 4.52; on Endothelial lipase [3], 5.77; against Endothelial lipase [4] it was 6.49; on Lipoprotein lipase [5] it was 5.05.

On to `CC1(C)OB(c2ccc(-c3cccs3)cc2)OC1(C)C`, for which the figures for the Ratio IC50 in the experiment filed under Homo sapiens [1] and in the experiment filed under Homo sapiens [6] were 3.7 and 25, respectively. Further, the pIC50 was 5.15 at Lipoprotein lipase [2], 5.72 on Endothelial lipase [3], 5.80 against Endothelial lipase [4] and 4.40 at Lipoprotein lipase [5].

Regarding `CCCCCCCCCc1ccc(B(O)O)cc1`, the Ratio IC50 in the experiment listed under Homo sapiens [1] came out at 42; in the experiment listed under Homo sapiens [6] it was 14. Further, the pIC50 on Lipoprotein lipase [2] was 4.38; at Endothelial lipase [3] it was 6.00; at Endothelial lipase [4], 7.00; against Lipoprotein lipase [5] it was 5.85.

With `CCCCCCCc1ccc(B2OC(C)(C)C(C)(C)O2)cc1`, the Ratio IC50 in the experiment filed under Homo sapiens [1] is 16; in the experiment listed under Homo sapiens [6] it was 17. Further, the pIC50 is 4.26 at Lipoprotein lipase [2], 5.46 at Endothelial lipase [3], 5.96 against Endothelial lipase [4] and 4.72 on Lipoprotein lipase [5].

As to `CCCCCc1cccc(B2OC(C)(C)C(C)(C)O2)c1`, the Ratio IC50 in the experiment filed under Homo sapiens [1] was determined as 11; in the experiment filed under Homo sapiens [6] it was 2.8. The pIC50 at Lipoprotein lipase [2] is 4.35; at Endothelial lipase [3], 5.38; against Endothelial lipase [4], 4.46; against Lipoprotein lipase [5] it was 4.00.

Take `CCCCCCCCCc1cccc(B(O)O)c1`: the Ratio IC50 in the experiment filed under Homo sapiens [1] was > 20; in the experiment filed under Homo sapiens [6], 19. For the same molecule, the pIC50 is < 4.30 on Lipoprotein lipase [2], 5.55 at Endothelial lipase [3], 5.30 on Endothelial lipase [4] and 4.02 on Lipoprotein lipase [5].

For the molecule `CCCCCCCCCCCCCCCC#N`, the inhibition is 14% in experiment [7] and 4% in experiment [8].

On to `CCCCCCCCCc1ccccc1B(O)O`, for which the pIC50 on Lipoprotein lipase [2] was < 4.30; at Endothelial lipase [3], 4.30; on Endothelial lipase [4], 4.96; against Lipoprotein lipase [5] it was < 3.30. Besides, in the experiment filed under Homo sapiens [6], the Ratio IC50 was > 50.

Regarding `CCCCCCCCCCCCCCCC(=O)C=[N+]=[N-]`, the inhibition in experiment [7] came out at 20%.

On to `CCc1ccc(B(O)O)cc1`, for which the Ratio IC50 is 0.3 in the experiment filed under Homo sapiens [1] and 1 in the experiment filed under Homo sapiens [6]. Further, the pIC50 on Lipoprotein lipase [2] is 5.05; at Endothelial lipase [4], 4.72; on Lipoprotein lipase [5], 4.70.

For the molecule `CCCCCc1ccc(B2OC(C)(C)C(C)(C)O2)cc1`, the Ratio IC50 in the experiment listed under Homo sapiens [1] and in the experiment filed under Homo sapiens [6] was 19 in each case. Also, the pIC50 on Lipoprotein lipase [2] is 4.30; on Endothelial lipase [3], 5.59; against Endothelial lipase [4] it was 5.96; on Lipoprotein lipase [5], 4.68.

For `CCCc1ccc(B(O)O)cc1`, the Ratio IC50 turned out to be 4 in the experiment filed under Homo sapiens [1] and 3.1 in the experiment filed under Homo sapiens [6]. Further, the pIC50 is 5.10 at Lipoprotein lipase [2], 5.70 at Endothelial lipase [3], 5.40 at Endothelial lipase [4] and 4.90 on Lipoprotein lipase [5].

For the molecule `CCCCCCCCCCCCCCCC(=O)C(F)(F)F`, the inhibition is 14% in experiment [7] and 56% in experiment [8].

As to `CC1(C)OB(c2ccc(-c3ccccc3)cc2)OC1(C)C`, the Ratio IC50 in the experiment filed under Homo sapiens [1] worked out at 4.4; in the experiment filed under Homo sapiens [6] it was 12. The pIC50 on Lipoprotein lipase [2] was 5.36; on Endothelial lipase [3] it was 6.00; against Endothelial lipase [4], 6.00; against Lipoprotein lipase [5], 4.92.
